Screens as filed in PubChem.
A selection: hits, their analogues and other compounds. The true share with any hit is near 1.6%.
PG9 Ab binder: binds the HIV-1 gp120 antibody PG9; 360,000 compounds, 0.43% hits; AID 624416; inhibition, % at 6.7 µM; TR-FRET gp120-PG9 antibody binding; in the data active = inhibition above about 8.5%
PKA-R2B act: PKA-R2B complex activation; AID 504700; PKA-R2B holoenzyme dissociation, Cy5-IP20 fluorescence polarization; R2B truncated from residue 108, S112A mutant; 0% DMSO only, 100% 113 µM cGMP; 340,000 compounds, 0.079% hits; activation, % at 11.4 µM;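 active = activation above a cutoff set at the mean over all compounds plus 3 SD, cut at about 18% in these data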;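 note: higher means more holoenzyme dissociation and a rise in polarization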
Target sequence (P31323 whole entry, looked up, other chains not shown, the tested form may be a part): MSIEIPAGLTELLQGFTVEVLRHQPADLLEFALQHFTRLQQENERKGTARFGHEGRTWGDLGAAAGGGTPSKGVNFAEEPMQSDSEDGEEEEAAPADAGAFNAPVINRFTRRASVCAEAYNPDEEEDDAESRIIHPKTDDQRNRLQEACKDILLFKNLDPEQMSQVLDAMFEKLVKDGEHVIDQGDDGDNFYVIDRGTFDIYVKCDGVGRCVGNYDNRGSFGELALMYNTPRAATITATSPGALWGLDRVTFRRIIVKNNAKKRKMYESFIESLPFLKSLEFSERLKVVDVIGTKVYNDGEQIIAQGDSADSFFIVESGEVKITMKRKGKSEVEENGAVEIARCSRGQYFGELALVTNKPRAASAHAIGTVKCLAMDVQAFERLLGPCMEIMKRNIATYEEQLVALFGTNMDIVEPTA
NR2E3 ag-1: human photoreceptor-specific nuclear receptor agonism | Q9Y5X4 | CHO-S Gal4-NCOR/VP16-NR2E3 two-hybrid, luciferase | inhibition of corepressor binding, % at 3.98 µM | 360,000 compounds, 0.35% hits;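 active = inhibition above the mean of all tested compounds plus 3 SD, cut at about 70% in these data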;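 note: 0% = DMSO with NR2E3 transfected cells and 100% = cells lacking NR2E3 construct; higher means lower luciferase signal from less NR2E3 corepressor binding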
PKA-R1A activ: PKA-R1A complex activation | P00514+P68181 | PKA-R1A dissociation, Cy5-IP20 fluorescence polarization; scaled: DMSO 0%, 113 µM cGMP 100% | activation, % at 11.4 µM | 340,000 compounds, 0.083% hits;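 active = percent activation above the mean of all tested compounds plus 3 SD, cut at about 19% in these data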;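 note: higher means more PKAc released from R1A so a rise in polarization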
NR2E3 ag-2: agonists of human nuclear receptor NR2E3 | Q9Y5X4 | GST-NR2E3/biotin-RetCOR TR-FRET, 1536-well | inhibition of corepressor binding, % at 4.78 µM | 320,000 compounds, 0.12% hits | AID 2300;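 active = percent inhibition above the cutoff of mean plus 3 SD of all tested compounds, set per screening campaign, cut at about 20% in these data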;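 note: 0% = DMSO wells and 100% = biotin wells as full block of FRET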
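Material: NR2E3–RetCOR corepressor complex | Quantity: 1.35 nM GST-tagged NR2E3 final | Schedule: 5 h at 4 °C | Replication: Singlicate compound wells | Reagent: RetCOR corepressor, biotinylated, 7 nM | Controls: Biotin wells as high control, 0.6% DMSO wells as low control | Signal: TR-FRET, Eu(K)-anti-GST donor, streptavidin-D2 acceptor, ex 340, em 617/671 nm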
NR1D1 modulator: modulators of human Rev-erb alpha DNA binding; P20393; Rev-erbα–FITC-DNA binding, fluorescence polarization, 90 min; activity, % at 10 µM; 370,000 compounds, 0.79% hits; AID 1259318;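 active = activity above about 14%, limit read from the data; passing the limit was not always enough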;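 note: 0% = DMSO wells with 35 nM protein and 100% = DMSO wells with 750 nM protein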
NR2E3 ag confirm: confirmation of human NR2E3 agonists; shares compounds with NR2E3 ag-1; CHO-S mammalian two-hybrid NR2E3-NCOR, luciferase luminescence; inhibition, % at 3.98 µM; 2,300 compounds, 51% hits; AID 624378;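 active = average inhibition above a cutoff equal to the mean inhibition of all tested compounds plus one SD, cut at about 70% in these data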;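 note: 0% = DMSO in NR2E3 cells and 100% = DMSO in cells lacking NR2E3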
GAL4-VP16 luc: GAL4-VP16 reporter inhibition in NR2E3 agonist counterscreen; shares compounds with NR2E3 ag-1; AID 624379; inhibition, % at 3.98 µM; CHO-S GAL4-VP16 luciferase reporter, luminescence; 2,300 compounds, 29% hits;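 active = mean inhibition above a cutoff equal to the average over all tested compounds plus one standard deviation, cut at about 70% in these data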;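 note: luciferase from a UAS reporter driven by GAL4-VP16 transactivation; 0% = DMSO with VP16-transfected cells and 100% = DMSO with cells lacking VP16; higher means less reporter light so more repression of VP16 activity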
An asterisk follows results filed as active; / = not tested or not shown.

SMILES	PG9 Ab binder	PKA-R2B act	NR2E3 ag-1	PKA-R1A activ	NR2E3 ag-2	NR1D1 modulator	NR2E3 ag confirm	GAL4-VP16 luc
Cc1ccc(S(=O)(=O)NNC(=O)C2Cc3c(ccc4ccccc34)O2)cc1 (configuration not stated)	-0.2	6.0	60.1	-8.3	2.5	0.1	8.4	52.3
Cc1ccc(N=c2c([N+](=O)[O-])nn(-c3ccc4c(c3)OCCO4)n2O)cc1F	-2.5	-1.0	81.8*	-1.0	1.2	-4.0	62.6	48.9
Cn1c(=O)c2[nH]c(CCCCc3nc4ccccc4[nH]3)nc2n(C)c1=O	0.2	-3.1	-16.2	2.8	/	-3.7	/	/
C=C[C@]1(C)C=C2C(=O)[C@@]3(O)OC(=O)[C@@]4(CCCC(C)(C)[C@H]34)[C@@]2(O)CC1	0.8	/	91.9*	/	/	2.2	90.9*	62.8
COC(=O)C[C@H]1CC[C@@H]2[C@@H](COc3ccc(NC(=O)Nc4ccccc4OC)cc3C(=O)N2C)O1	/	/	/	/	/	3.0	/	/
Cn1nc(C(=O)NCc2ccc(F)cc2)c2ccccc2c1=O	0.3	-4.2	8.4	-14.0	-2.5	-8.4	/	/
O=C(Nc1cccc(C(F)(F)F)c1)N1CCC(c2nc(-c3ccc(F)cc3)no2)CC1	1.0	-2.1	48.6	-5.5	2.6	0.6	55.7	51.0
CC(=O)c1cn(CCOc2cc(C)ccc2C)c2ccccc12	4.5	0.0	90.3*	1.7	8.9	7.3	93.4*	83.3*
Cc1ccn2c(NC(=O)c3ccccc3)c(-c3ccccc3)nc2c1	-2.3	10.1	-8.3	6.1	-1.0	-0.5	/	/
C=CCn1c(SCC(=O)C(C)(C)C)nnc1-c1ccc(Cl)cc1	/	/	/	/	/	0.5	/	/
CN(C)S(=O)(=O)N1CCC(Oc2cccc(C(=O)NC3CCCCC3)c2)CC1	0.4	2.5	47.9	0.6	-3.4	4.3	24.0	42.3
CC(=O)Nc1cccc(C(C)C2=CCCCC2)c1 (configuration not stated)	/	/	/	/	/	0.3	/	/
CCCCCCCCNC(=O)C1CSCCS(=O)(=O)N1Cc1ccc(OC)cc1 (configuration not stated)	/	/	/	/	/	-4.3	/	/
Cc1cc(Br)ccc1NC(=O)CN(C)C(=O)C1CCN(c2ncnc3sc(C)c(C)c23)CC1	-1.4	-8.4	62.3	-9.7	/	-1.8	26.0	41.3
N#Cc1c(SCC(=O)Nc2nccs2)nc2c(c1-c1ccco1)CCCC2	1.0	-6.6	-20.6	1.2	2.3	-0.6	/	/
CC1(c2ccc3ccccc3c2)NC(=O)N(CC(=O)N2CCN(Cc3ccc(C#N)cc3)CC2)C1=O (configuration not stated)	/	-4.3	105.2*	-6.9	/	/	90.5*	80.1*
CC1CCC2(CC1)CCN(CCCOC(=O)Nc1cccc(F)c1)C2=O (configuration not stated)	/	/	/	/	/	1.7	/	/
CC(C)COC(=O)NCCOC(=O)Nc1cccc(Cl)c1	0.3	-5.0	72.6*	6.2	0.5	0.7	88.9*	72.4*
OC[C@H]1O[C@@H](Oc2ccc(O)cc2)[C@H](O)[C@@H](O)[C@@H]1O	-0.3	-2.8	11.5	-6.5	/	3.4	/	/
O=C(OC12CCCN(C1)/C(=C/c1ccc(Cl)cc1)C2)c1ccno1 (configuration not stated)	/	/	/	/	/	-2.1	/	/
C[C@@H]1OC(C2CCCCC2)N(C)[C@H]2C[C@H]3c4cc(N5CCOCC5)ccc4CCN3C[C@@H]12 (some centres not stated)	/	/	/	/	/	-1.7	/	/
OCC1OC(n2ccc3c(NO)ncnc32)C(O)C1O (configuration not stated)	-4.8	-9.4	101.6*	-7.0	/	-1.9	99.4*	92.8*
COc1ccc(NS(=O)(=O)c2ccc(-n3nnc4ccccc43)c([N+](=O)[O-])c2)cc1	4.0	-6.6	53.9	-5.2	-1.1	-0.8	44.9	45.1
Cc1ccc2nc(-c3ccccn3)c(Nc3ccccc3C)n2c1	-0.3	-4.7	94.5*	-2.3	-5.3	-4.1	34.2	-39.3
Cc1ccc(OCc2ccc(C(=O)Nc3c(C)nn(Cc4c(F)c(F)c(F)c(F)c4F)c3C)o2)c([N+](=O)[O-])c1	-0.4	-0.2	51.1	-11.2	-2.9	4.1	39.6	53.4
